From ChEMBL document CHEMBL1143440, “Tetrakis-azaaromatic quaternary ammonium salts: novel subtype-selective antagonists at neuronal nicotinic receptors that mediate nicotine-evoked dopamine release” (Bioorg Med Chem Lett, 2008)

Columns and labels:
[1] = organism: Rattus norvegicus; assay: Inhibition of nAChR-mediated nicotine-evoked [3H]DA release in superfused rat striatal slices at 100 nM
Method in brief: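 Rat striatal slices, preloaded with [3H]DA, superfused 36 min with or without 100 nM analogue, then 36 min more with 10 μM S(-)-nicotine added. Inhibition expressed as percent of the nicotine-evoked [3H]DA overflow without analogue. At least three independent experiments, each in duplicate.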

[2] = target: Neuronal acetylcholine receptor subunit alpha-7 (Rattus norvegicus) (UniProt Q05941); assay: Displacement of [3H]methyllycaconitine from alpha7 nAChR in rat brain membrane at 100 nM; assay type: cell membranes
Method in brief: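 Whole rat brain membranes, [3H]MLA binding at 2.5 nM radioligand; nonspecific binding defined with 10 μM nicotine. Analogue tested at a 100 nM probe concentration. Inhibition expressed as percent of radioligand binding without analogue. At least three independent experiments, each in duplicate.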

[3] = target: Neuronal acetylcholine receptor; alpha4/beta2 (Rattus norvegicus) (UniProt P09483+P12390); assay: Displacement of [3H]nicotine from alpha4beta2 nAChR in rat brain membrane at 100 nM; assay type: cell membranes
Method in brief: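 Whole rat brain membranes, [3H]nicotine binding at 3 nM radioligand; nonspecific binding defined with 10 μM […]. Analogue tested at a 100 nM probe concentration. Inhibition expressed as percent of radioligand binding without analogue. At least three independent experiments, each in duplicate.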

[4] = Inhibition of nAChR-mediated nicotine-evoked [3H]DA release in superfused rat striatal slices
Method in brief: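 Superfused rat striatal slices, [3H]DA overflow evoked by 10 μM S(-)-nicotine after 36 min analogue pre-exposure, superfusion continued 36 min. Full concentration range 1 nM to 10 μM. IC50 from iterative nonlinear least-squares curve fitting; 4–5 independent experiments, each in duplicate.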

[5] = target: Neuronal acetylcholine receptor subunit alpha-7 (Rattus norvegicus, UniProt Q05941); assay: Displacement of [3H]methyllycaconitine from alpha7 nAChR in rat brain membrane; assay type: cell membranes
Sequence of Neuronal acetylcholine receptor subunit alpha-7 (Q05941 whole entry): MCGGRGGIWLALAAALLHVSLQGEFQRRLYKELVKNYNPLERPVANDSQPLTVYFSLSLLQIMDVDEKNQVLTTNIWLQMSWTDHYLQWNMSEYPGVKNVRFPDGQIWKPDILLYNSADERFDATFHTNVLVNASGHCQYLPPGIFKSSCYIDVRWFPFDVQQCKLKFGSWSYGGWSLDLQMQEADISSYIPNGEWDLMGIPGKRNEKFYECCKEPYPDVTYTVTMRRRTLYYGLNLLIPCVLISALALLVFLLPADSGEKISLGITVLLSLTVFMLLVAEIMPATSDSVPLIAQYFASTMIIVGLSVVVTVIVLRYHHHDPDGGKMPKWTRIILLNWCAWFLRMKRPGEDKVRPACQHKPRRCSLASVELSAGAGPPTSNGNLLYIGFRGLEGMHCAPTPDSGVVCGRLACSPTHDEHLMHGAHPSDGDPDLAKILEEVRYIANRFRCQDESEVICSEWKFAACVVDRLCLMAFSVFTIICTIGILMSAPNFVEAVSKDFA

Sequence of Neuronal acetylcholine receptor subunit alpha-7 (Rattus norvegicus) (Q05941 whole entry): as above

SMILES: CN1CCC[C@H]1c1ccc[n+](CCCCCc2cc(CCCCC[n+]3cccc([C@@H]4CCCN4C)c3)c(CCCCC[n+]3cccc([C@@H]4CCCN4C)c3)cc2CCCCC[n+]2cccc([C@@H]3CCCN3C)c2)c1
- inhibition [1]: 43%
- Activity [2]: 26%
- Activity [3]: 7.4%

SMILES: Cc1ccc[n+](CCCC#Cc2cc(C#CCCC[n+]3cccc(C)c3)cc(C#CCCC[n+]3cccc(C)c3)c2)c1
- inhibition [1]: 40%
- Activity [2]: 0%
- Activity [3]: 10%
- IC50 [4]: 0.2 nM

SMILES: Cc1ccc[n+](CCCCCc2cc(CCCCC[n+]3cccc(C)c3)c(CCCCC[n+]3cccc(C)c3)cc2CCCCC[n+]2cccc(C)c2)c1
- inhibition [1]: 8%
- Activity [2]: 12%
- Activity [3]: 12%

SMILES: OCCCc1ccc[n+](CCCCCc2cc(CCCCC[n+]3cccc(CCCO)c3)c(CCCCC[n+]3cccc(CCCO)c3)cc2CCCCC[n+]2cccc(CCCO)c2)c1
- inhibition [1]: 64%
- Activity [2]: 20%
- Activity [3]: 9.6%
- IC50 [4]: 3.38 nM

SMILES: Cc1cc(C)c[n+](CCCCCc2cc(CCCCC[n+]3cc(C)cc(C)c3)c(CCCCC[n+]3cc(C)cc(C)c3)cc2CCCCC[n+]2cc(C)cc(C)c2)c1
- inhibition [1]: 45%
- Activity [2]: 15%
- Activity [3]: 3.7%

SMILES: Cc1ccc[n+](CCCC#Cc2cc(C#CCCC[n+]3cccc(C)c3)c(C#CCCC[n+]3cccc(C)c3)cc2C#CCCC[n+]2cccc(C)c2)c1
- inhibition [1]: 16%
- Activity [2]: 18%
- Activity [3]: 11%

SMILES: C(#Cc1cc(C#CCCC[n+]2ccc3c(c2)CCCC3)c(C#CCCC[n+]2ccc3c(c2)CCCC3)cc1C#CCCC[n+]1ccc2c(c1)CCCC2)CCC[n+]1ccc2c(c1)CCCC2
- inhibition [1]: 24%
- Activity [2]: 17%
- Activity [3]: 9.7%

SMILES: Cc1cc[n+](CCCCCc2cc(CCCCC[n+]3ccc(C)c(C)c3)c(CCCCC[n+]3ccc(C)c(C)c3)cc2CCCCC[n+]2ccc(C)c(C)c2)cc1C
- inhibition [1]: 36%
- Activity [2]: 18%
- Activity [3]: 0.5%

SMILES: Cc1ccc[n+](CCCCCCCCCCCC[n+]2cccc(C)c2)c1
- Ki [5]: > 100000 nM
- IC50 [4]: 2 nM

SMILES: C(#Cc1cc(C#CCCC[n+]2cccc(Cc3ccccc3)c2)c(C#CCCC[n+]2cccc(Cc3ccccc3)c2)cc1C#CCCC[n+]1cccc(Cc2ccccc2)c1)CCC[n+]1cccc(Cc2ccccc2)c1
- inhibition [1]: 17%
- Activity [2]: 53%
- Activity [3]: 2.9%

SMILES: c1ccc2c[n+](CCCCCc3cc(CCCCC[n+]4ccc5ccccc5c4)c(CCCCC[n+]4ccc5ccccc5c4)cc3CCCCC[n+]3ccc4ccccc4c3)ccc2c1
- inhibition [1]: 63%
- Activity [2]: 24%
- Activity [3]: 6.5%
- IC50 [4]: 56 nM

SMILES: OCCCc1ccc[n+](CCCC#Cc2cc(C#CCCC[n+]3cccc(CCCO)c3)c(C#CCCC[n+]3cccc(CCCO)c3)cc2C#CCCC[n+]2cccc(CCCO)c2)c1
- inhibition [1]: 41%
- Activity [2]: 5.7%
- Activity [3]: 0%

SMILES: c1c(CCCCC[n+]2ccc3c(c2)CCCC3)c(CCCCC[n+]2ccc3c(c2)CCCC3)cc(CCCCC[n+]2ccc3c(c2)CCCC3)c1CCCCC[n+]1ccc2c(c1)CCCC2
- inhibition [1]: 27%
- Activity [2]: 27%
- Activity [3]: 0.9%

SMILES: c1ccc(-c2ccc[n+](CCCCCc3cc(CCCCC[n+]4cccc(-c5ccccc5)c4)c(CCCCC[n+]4cccc(-c5ccccc5)c4)cc3CCCCC[n+]3cccc(-c4ccccc4)c3)c2)cc1
- inhibition [1]: 19%
- Activity [2]: 33%
- Activity [3]: 6.6%

SMILES: C(#Cc1cc(C#CCCC[n+]2cccc(-c3ccccc3)c2)c(C#CCCC[n+]2cccc(-c3ccccc3)c2)cc1C#CCCC[n+]1cccc(-c2ccccc2)c1)CCC[n+]1cccc(-c2ccccc2)c1
- inhibition [1]: 37%
- Activity [2]: 53%
- Activity [3]: 0.3%

SMILES: c1ccc(Cc2ccc[n+](CCCCCc3cc(CCCCC[n+]4cccc(Cc5ccccc5)c4)c(CCCCC[n+]4cccc(Cc5ccccc5)c4)cc3CCCCC[n+]3cccc(Cc4ccccc4)c3)c2)cc1
- inhibition [1]: 54%
- Activity [2]: 16%
- Activity [3]: 13%
- IC50 [4]: 28 nM

SMILES: Cc1cc[n+](CCCC#Cc2cc(C#CCCC[n+]3ccc(C)cc3)c(C#CCCC[n+]3ccc(C)cc3)cc2C#CCCC[n+]2ccc(C)cc2)cc1
- inhibition [1]: 35%
- Activity [2]: 3%
- Activity [3]: 24%

SMILES: CN1CCC[C@H]1c1ccc[n+](CCCC#Cc2cc(C#CCCC[n+]3cccc([C@@H]4CCCN4C)c3)c(C#CCCC[n+]3cccc([C@@H]4CCCN4C)c3)cc2C#CCCC[n+]2cccc([C@@H]3CCCN3C)c2)c1
- inhibition [1]: 31%
- Activity [2]: 15%
- Activity [3]: 38%

SMILES: Cc1cc[n+](CCCCCc2cc(CCCCC[n+]3ccc(C)cc3)c(CCCCC[n+]3ccc(C)cc3)cc2CCCCC[n+]2ccc(C)cc2)cc1
- inhibition [1]: 46%
- Activity [2]: 8%
- Activity [3]: 12%

SMILES: Cc1cc(C)c[n+](CCCC#Cc2cc(C#CCCC[n+]3cc(C)cc(C)c3)c(C#CCCC[n+]3cc(C)cc(C)c3)cc2C#CCCC[n+]2cc(C)cc(C)c2)c1
- inhibition [1]: 12%
- Activity [2]: 3.9%
- Activity [3]: 0%

SMILES: C(#Cc1cc(C#CCCC[n+]2ccc3ccccc3c2)c(C#CCCC[n+]2ccc3ccccc3c2)cc1C#CCCC[n+]1ccc2ccccc2c1)CCC[n+]1ccc2ccccc2c1
- inhibition [1]: 39%
- Activity [2]: 4.9%
- Activity [3]: 0%

SMILES: Cc1cc[n+](CCCC#Cc2cc(C#CCCC[n+]3ccc(C)c(C)c3)c(C#CCCC[n+]3ccc(C)c(C)c3)cc2C#CCCC[n+]2ccc(C)c(C)c2)cc1C
- inhibition [1]: 17%
- Activity [2]: 0.6%
- Activity [3]: 9.8%
